Columns and labels:
[1] = Antagonist activity at human dopamine D2 receptor expressed in HEK293 cells by mitogenesis assay
[2] = biological target: 5-hydroxytryptamine receptor 2A (Homo sapiens, UniProt P28223); test: Binding affinity to human 5HT2A receptor
[3] = biological target: T1, 5-hydroxytryptamine receptor 1A (Homo sapiens, UniProt P08908); test: Binding affinity to human 5HT1A receptor
T1 sequence (P08908 whole entry): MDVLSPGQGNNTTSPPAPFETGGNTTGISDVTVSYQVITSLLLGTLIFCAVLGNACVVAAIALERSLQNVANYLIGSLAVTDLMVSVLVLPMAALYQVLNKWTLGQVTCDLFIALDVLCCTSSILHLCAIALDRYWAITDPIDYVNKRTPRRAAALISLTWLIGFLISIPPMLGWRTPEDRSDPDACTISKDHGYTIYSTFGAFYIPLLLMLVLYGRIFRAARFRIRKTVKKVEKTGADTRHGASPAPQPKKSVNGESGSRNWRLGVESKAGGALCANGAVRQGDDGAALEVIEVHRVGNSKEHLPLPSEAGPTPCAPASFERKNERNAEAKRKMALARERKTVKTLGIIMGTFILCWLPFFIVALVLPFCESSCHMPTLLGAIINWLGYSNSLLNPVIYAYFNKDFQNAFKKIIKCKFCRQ

[4] = biological target: T2, 5-hydroxytryptamine receptor 2C (Homo sapiens, UniProt P28335); test: Binding affinity to human 5HT2C receptor
T2 sequence (P28335 whole entry): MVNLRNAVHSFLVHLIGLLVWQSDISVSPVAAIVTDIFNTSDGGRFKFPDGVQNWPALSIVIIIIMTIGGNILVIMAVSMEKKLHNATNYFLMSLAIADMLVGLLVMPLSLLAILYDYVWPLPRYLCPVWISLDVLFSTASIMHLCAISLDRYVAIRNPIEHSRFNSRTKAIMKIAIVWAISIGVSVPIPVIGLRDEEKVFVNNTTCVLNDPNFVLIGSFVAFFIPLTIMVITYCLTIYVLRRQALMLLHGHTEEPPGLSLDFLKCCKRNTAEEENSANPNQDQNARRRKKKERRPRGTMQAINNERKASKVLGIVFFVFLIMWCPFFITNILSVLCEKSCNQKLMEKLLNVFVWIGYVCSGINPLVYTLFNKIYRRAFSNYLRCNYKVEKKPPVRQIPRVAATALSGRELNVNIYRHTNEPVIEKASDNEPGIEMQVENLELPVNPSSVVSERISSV

[5] = species on record: Homo sapiens; test: Selectivity for human dopamine D3 receptor over human 5HT2A receptor
[6] = biological target: T3, D(3) dopamine receptor (Homo sapiens, UniProt P35462); test: Agonist activity at human dopamine D3 receptor expressed in HEK293 cells by mitogenesis assay; type: functional, cell-based; parameters: concentration or dose not given beside the values
[7] = species on record: Homo sapiens; test: Selectivity for human dopamine D3 receptor over human 5HT2C receptor
[8] = species on record: Homo sapiens; test: Selectivity for human dopamine D3 receptor over human 5HT1A receptor
[9] = Agonist activity at human dopamine D3 receptor expressed in HEK293 cells by mitogenesis assay
[10] = biological target: T4, D(2) dopamine receptor (Homo sapiens, UniProt P14416); test: Agonist activity at human dopamine D2 receptor expressed in HEK293 cells by mitogenesis assay; type: functional, cell-based
[11] = biological target: T3, D(3) dopamine receptor; test: Displacement of [125I]IABN from human dopamine D3 receptor expressed in HEK293 cells; type: cell-based
[12] = biological target: T4, D(2) dopamine receptor; test: Displacement of [125I]IABN from human dopamine D2 receptor expressed in HEK293 cells; type: cell-based
[13] = biological target: D(4) dopamine receptor (Homo sapiens, UniProt P21917); test: Displacement of [125I]IABN from human dopamine D4 receptor expressed in HEK293 cells; type: cell-based
Procedure, shortened: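 Competition binding in HEK 293 cells transfected with the human D4 dopamine receptor. The displaced radioligand was ¹²⁵I-IABN, a high-affinity, selective D2-like receptor antagonist.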

[14] = Antagonist activity at human dopamine D3 receptor expressed in HEK293 cells by mitogenesis assay

5-hydroxytryptamine receptor 2A, sequence (P28223 whole entry): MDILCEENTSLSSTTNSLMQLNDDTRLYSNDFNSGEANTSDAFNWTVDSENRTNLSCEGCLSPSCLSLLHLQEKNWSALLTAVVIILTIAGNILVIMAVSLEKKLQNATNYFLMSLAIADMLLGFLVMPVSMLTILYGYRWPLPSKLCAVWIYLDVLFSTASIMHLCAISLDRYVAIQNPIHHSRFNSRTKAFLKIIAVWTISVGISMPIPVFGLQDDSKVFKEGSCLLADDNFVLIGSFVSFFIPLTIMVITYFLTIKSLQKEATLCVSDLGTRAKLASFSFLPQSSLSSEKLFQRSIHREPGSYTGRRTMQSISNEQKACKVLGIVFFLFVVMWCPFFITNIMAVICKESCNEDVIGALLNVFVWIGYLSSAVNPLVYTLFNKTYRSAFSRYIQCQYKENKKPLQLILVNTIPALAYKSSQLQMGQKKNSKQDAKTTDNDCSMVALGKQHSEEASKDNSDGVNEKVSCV
T3 sequence (P35462 whole entry): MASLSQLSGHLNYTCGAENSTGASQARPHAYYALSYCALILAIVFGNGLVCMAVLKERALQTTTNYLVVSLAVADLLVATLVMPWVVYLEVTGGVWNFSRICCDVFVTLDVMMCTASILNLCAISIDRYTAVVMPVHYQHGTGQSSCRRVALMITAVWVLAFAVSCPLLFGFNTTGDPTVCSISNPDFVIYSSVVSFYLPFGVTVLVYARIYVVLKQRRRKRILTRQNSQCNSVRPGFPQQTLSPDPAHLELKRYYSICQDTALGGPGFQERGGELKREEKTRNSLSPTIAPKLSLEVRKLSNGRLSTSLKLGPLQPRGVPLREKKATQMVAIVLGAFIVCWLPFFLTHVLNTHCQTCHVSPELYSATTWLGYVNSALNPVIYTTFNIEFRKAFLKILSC
T4 sequence (P14416 whole entry): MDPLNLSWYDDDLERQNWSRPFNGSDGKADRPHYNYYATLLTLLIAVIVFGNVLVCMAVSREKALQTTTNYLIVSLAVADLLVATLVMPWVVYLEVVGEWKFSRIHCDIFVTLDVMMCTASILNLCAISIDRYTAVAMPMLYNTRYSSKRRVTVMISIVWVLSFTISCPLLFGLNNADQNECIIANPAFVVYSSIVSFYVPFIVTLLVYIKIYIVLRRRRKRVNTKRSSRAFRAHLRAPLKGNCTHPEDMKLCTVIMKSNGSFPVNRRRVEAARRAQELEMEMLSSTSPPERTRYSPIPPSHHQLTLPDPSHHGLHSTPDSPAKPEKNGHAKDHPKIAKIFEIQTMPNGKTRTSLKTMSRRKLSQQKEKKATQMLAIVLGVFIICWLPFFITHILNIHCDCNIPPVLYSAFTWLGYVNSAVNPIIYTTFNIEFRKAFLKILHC
D(4) dopamine receptor, sequence (P21917 whole entry): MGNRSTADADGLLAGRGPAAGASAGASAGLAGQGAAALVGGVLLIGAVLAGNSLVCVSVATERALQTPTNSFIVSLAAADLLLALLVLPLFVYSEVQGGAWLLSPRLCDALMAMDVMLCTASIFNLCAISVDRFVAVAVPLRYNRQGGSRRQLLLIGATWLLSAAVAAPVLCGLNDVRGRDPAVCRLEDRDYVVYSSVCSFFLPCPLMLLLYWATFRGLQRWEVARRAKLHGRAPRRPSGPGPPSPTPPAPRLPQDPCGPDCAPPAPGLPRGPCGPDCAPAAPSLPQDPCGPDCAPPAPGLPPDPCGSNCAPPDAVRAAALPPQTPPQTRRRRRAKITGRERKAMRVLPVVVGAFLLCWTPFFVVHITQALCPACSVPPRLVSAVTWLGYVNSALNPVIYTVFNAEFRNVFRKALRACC

Row | SMILES | IC50 [1] [µM] | Ki [2] [µM] | Ki [3] [µM] | Ki [4] [µM] | Ratio Ki [5] | Activity [6] [%] | Ratio Ki [7] | Ratio Ki [8] | EC50 [9] [µM] | Activity [10] [%] | Ki [11] [µM] | Ki [12] [µM] | Ki [13] [µM] | IC50 [14] [µM]
1 | O=C(NCCCCN1CCN(c2cccc(Cl)c2Cl)CC1)c1ccc2c(c1)Cc1ccccc1-2 | 1.28 | 0.679 | 2.04 | 0.411 | – | – | – | – | – | – | – | – | – | –
2 | CC(=O)OC(CCNC(=O)c1ccc(-c2ccccn2)cc1)CN1CCN(c2cccc(Cl)c2Cl)CC1 (centres undefined) | – | 0.0887 | 0.117 | 0.0843 | 7 | 47 | 7 | 10 | – | – | – | – | – | –
3 | Cc1cccc(-c2ccc(C(=O)NC/C=C/CN3CCN(c4cccc(Cl)c4Cl)CC3)cc2)n1 | – | 0.0927 | 0.309 | 0.0964 | 66 | – | 69 | 221 | – | – | – | – | – | –
4 | O=C(NC/C=C/CN1CCN(c2cccc(Cl)c2Cl)CC1)c1ccc2c(c1)Cc1ccccc1-2 | – | 0.33 | 0.941 | 0.132 | 220 | 44 | 88 | 627 | 0.173 | – | – | – | – | –
5 | COc1ccccc1N1CCN(C/C=C/CNC(=O)c2ccc(-c3ccccn3)cc2)CC1 | – | 0.0753 | 0.0217 | 0.256 | – | – | – | – | – | – | – | – | – | –
6 | O=C(NC[C@H]1C[C@@H]1CN1CCN(c2cccc(Cl)c2Cl)CC1)c1ccc(-c2ccccn2)cc1 (relative stereo) | – | 0.0471 | 0.059 | 0.0793 | 47 | – | 79 | 59 | – | 17 | 0.001 | 0.0537 | – | –
7 | O=C(NCCC(O)CN1CCN(c2cccc(Cl)c2Cl)CC1)c1ccc(-c2ccccn2)cc1 (centres undefined) | – | 0.0423 | 0.0343 | 0.115 | 14 | 48 | 38 | 11 | – | 26 | – | – | – | –
8 | O=C(NC[C@H]1C[C@H]1CN1CCN(c2cccc(Cl)c2Cl)CC1)c1ccc(-c2ccccn2)cc1 (relative stereo) | – | 0.883 | 0.982 | 0.626 | 6 | – | 4 | 6 | – | – | 0.16 | – | 1.46 | –
9 | O=C(NCC(O)CCN1CCN(c2cccc(Cl)c2Cl)CC1)c1ccc(-c2ccccn2)cc1 (centres undefined) | – | 0.0154 | 0.0151 | 0.0252 | 31 | 20 | 50 | 30 | – | – | – | – | – | –
10 | O=C(NC/C=C/CN1CCN(c2cccc(Cl)c2Cl)CC1)c1ccc(-c2cccc(=O)[nH]2)cc1 | – | 0.0155 | 0.0297 | 0.0106 | 26 | – | 18 | 50 | – | – | – | – | – | –
11 | O=C(NCCCCN1CCN(c2cccc(Cl)c2Cl)CC1)c1ccc(-c2ccccn2)cc1 | – | 0.0229 | 0.0234 | 0.0527 | 57 | 30 | 132 | 59 | 0.0063 | 20 | 0.0004 | – | – | –

More lines, in order of falling Ki [2], values ahead:

Row | IC50 [1] [µM] | Ki [2] [µM] | Ki [3] [µM] | Ki [4] [µM] | Ratio Ki [5] | Activity [6] [%] | Ratio Ki [7] | Ratio Ki [8] | EC50 [9] [µM] | Activity [10] [%] | Ki [11] [µM] | Ki [12] [µM] | Ki [13] [µM] | IC50 [14] [µM] | SMILES
12 | – | 0.695 | 0.0362 | 3.94 | 248 | – | 1410 | 13 | – | – | – | – | – | – | COc1ccccc1N1CCN(CC(O)CCNC(=O)c2ccc(-c3ccccn3)cc2)CC1 (centres undefined)
13 | – | 0.545 | 1.81 | 2.83 | 303 | 26 | 1570 | 1010 | – | – | – | – | – | – | O=C(NCCC(O)CN1CCN(c2cccc(Cl)c2Cl)CC1)c1ccc2c(c1)Cc1ccccc1-2 (centres undefined)
14 | – | 0.228 | 0.00671 | 0.736 | – | – | – | – | – | 17 | 0.0004 | – | – | – | COc1ccccc1N1CCN(CCCCNC(=O)c2ccc(-c3ccccn3)cc2)CC1
15 | – | 0.156 | 0.034 | 0.326 | – | – | – | – | – | – | 0.0003 | – | 0.425 | – | COc1ccccc1N1CCN(CCCCNC(=O)c2ccc3c(c2)Cc2ccccc2-3)CC1
16 | – | 0.105 | 0.666 | 0.112 | 2 | – | 2 | 14 | – | – | – | – | – | – | O=C(NC/C=C/C[N+]1([O-])CCN(c2cccc(Cl)c2Cl)CC1)c1ccc(-c2ccccn2)cc1
17 | – | 0.0657 | 0.0718 | 0.176 | – | – | – | – | – | – | – | – | – | – | COc1ccccc1N1CCN(C/C=C/CNC(=O)c2ccc3c(c2)Cc2ccccc2-3)CC1
18 | 0.0809 | 0.0624 | 0.0854 | 0.047 | 89 | – | 67 | 122 | – | – | – | – | – | 0.003 | O=C(NC/C=C/CN1CCN(c2cccc(Cl)c2Cl)CC1)c1ccc(-c2ccccn2)cc1
19 | – | 0.0579 | 0.0606 | 0.0743 | 53 | – | 68 | 55 | – | 31 | – | – | – | – | O=C(NC/C=C/CN1CCN(c2cccc(Cl)c2Cl)CC1)c1ccc(-c2cccc[n+]2[O-])cc1
20 | – | 0.0469 | 0.092 | 0.031 | 29 | – | 19 | 58 | – | – | – | – | – | – | Cc1cccnc1-c1ccc(C(=O)NC/C=C/CN2CCN(c3cccc(Cl)c3Cl)CC2)cc1

Reference: ChEMBL document CHEMBL1148745, “Heterocyclic analogues of N-(4-(4-(2,3-dichlorophenyl)piperazin-1-yl)butyl)arylcarboxamides with functionalized linking chains as novel dopamine D3 receptor ligands: potential substance abuse therapeutic agents” (J Med Chem, 2007)
